Test results reported in ChEMBL document CHEMBL2034918, “Synthesis and cytotoxic activity of new acridine-thiazolidine derivatives” (Bioorg Med Chem, 2012).
Calls of active or inactive are those of the source. The rule behind the calls is not given here.

Tests used:
PBMC = experiment: Cytotoxicity against human PBMC after 72 hrs by alamar blue assay; format: cell-based
In short: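 PBMC isolated from heparinised blood of healthy non-smoking donors by Ficoll-Hypaque density gradient. Cultured in RPMI-1640 with 20% FBS, glutamine, antibiotics and 2% phytohaemagglutinin at 37 °C, 5% CO₂. Plated at 3 × 10⁵ cells/mL; compounds in DMSO added at 0.048–25 µg/mL after 24 h, 72 h exposure. Alamar blue (resazurin) added 24 h before the end; absorbance read at 570 and 595 nm. IC50 by nonlinear regression.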

V79 [1] = experiment: Cytotoxicity against chinese hamster V79 cells after 72 hrs by MTT assay; format: cell-based; settings: Cricetulus griseus, V79, 72 h
In short: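 V79 Chinese hamster lung fibroblasts grown in MEM with Earle's salts, 10% foetal bovine serum, 2 mM glutamine, penicillin/streptomycin, 37 °C, 5% CO₂. Seeded at 0.7 × 10⁵ cells/well. Compounds in DMSO added at 0.048–25 µg/mL after 24 h and left 72 h. MTT 0.5 mg/mL for 3 h, formazan in DMSO read at 595 nm. IC50 by nonlinear regression, two experiments in duplicate.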

OVCAR-8 = experiment: Antiproliferative activity against human OVCAR8 cells after 72 hrs by MTT assay; format: functional, cell-based; settings: OVCAR-8, 72 h
In short: (§1)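 Cancer lines kept in RPMI-1640 with 10% foetal bovine serum, 2 mM glutamine, penicillin/streptomycin, 37 °C, 5% CO₂. Seeded at 0.7 × 10⁵ cells/well (adherent) or 0.3 × 10⁶ cells/mL (suspension). After 24 h, compounds in DMSO added at 0.048–25 µg/mL for 72 h. Medium then replaced with 0.5 mg/mL MTT for 3 h. Formazan dissolved in DMSO, absorbance read at 595 nm.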

DU-145 = experiment: Antiproliferative activity against human DU145 cells after 72 hrs by MTT assay; format: functional, cell-based; settings: DU-145, 72 h; in short: as §1
SF-295 = experiment: Antiproliferative activity against human SF295 cells after 72 hrs by MTT assay; format: functional, cell-based; settings: SF-295, 72 h; in short: as §1
PC-3 [2] = experiment: Antiproliferative activity against human PC3 cells after 72 hrs by MTT assay; format: functional, cell-based; settings: PC-3, 72 h; in short: as §1
COLO 205 = experiment: Antiproliferative activity against human COLO205 cells after 72 hrs by MTT assay; format: functional, cell-based; settings: COLO 205, 72 h; in short: as §1
HCT-15 = experiment: Antiproliferative activity against human HCT15 cells after 72 hrs by MTT assay; format: functional, cell-based; settings: HCT-15, 72 h; in short: as §1
SW-620 = experiment: Antiproliferative activity against human SW620 cells after 72 hrs by MTT assay; format: functional, cell-based; settings: SW-620, 72 h; in short: as §1
HCT-8 = experiment: Antiproliferative activity against human HCT8 cells after 72 hrs by MTT assay; format: functional, cell-based; settings: HCT-8, 72 h; in short: as §1
HL-60 = experiment: Antiproliferative activity against human HL60 cells after 72 hrs by MTT assay; format: functional, cell-based; settings: HL-60, 72 h; in short: as §1
Nucleic Acid [3] = experiment: Binding affinity to calf thymus dsDNA in biosensor assessed as oxidation of exposed bases at 10^-4 M by differential pulse voltametry; format: nucleic-acid assay; settings: Bos taurus
In short: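 Glassy carbon electrode polished with alumina, then pretreated by five cyclic scans 0 to +1.4 V in acetate buffer pH 4.5. Electrode coated with a dsDNA gel layer, then 20 µL of 10⁻⁴ M ethanolic compound added with drying. DPV in acetate buffer from 0 to 1.4 V: pulse amplitude 50 mV, pulse width 70 ms, step 2 mV, scan rate 5 mV/s, 25 °C. An untreated dsDNA electrode served as blank.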

Nucleic Acid [4] = experiment: Binding affinity to calf thymus ssDNA in solution assessed as oxidation of exposed bases at 10^-4 M by differential pulse voltametry; format: nucleic-acid assay; settings: Bos taurus
In short: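 ssDNA made by dissolving dsDNA (3.0 mg/mL) in 1 M HCl with heating for 1 h. Compound was incorporated into a carbon paste electrode; blank paste contained ethanol only. DPV at pH 4.5 in ssDNA solution (1.0 × 10⁻⁴ M): equilibration 5 s, step 2 mV, pulse amplitude 50 mV, scan rate 5 mV/s.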

[5] = Haemolysis in mouse erythrocytes at 200 ug/mL after 30 mins by spectrophotometry; format: ADME, cell-based; settings: erythrocyte, 0.5 h
In short: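 Mouse erythrocytes used as a 2% suspension in 0.85% NaCl with 10 mM CaCl₂. Compounds tested across 1.5–200 µg/mL with 1% Triton X-100 as positive control. Incubated 30 min at room temperature, then centrifuged. Released haemoglobin in the supernatant measured at 540 nm.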

LNCaP = experiment: Cytotoxicity against human LNCAP cells after 24 hrs by MTT assay; format: functional, cell-based
PC-3 [6] = experiment: Cytotoxicity against human PC3 cells after 24 hrs by MTT assay; format: functional, cell-based; settings: PC-3, 24 h
V79 [7] = experiment: Selectivity ratio of IC50 for chinese hamster V79 cells to IC50 for human SF295 cells
MDA-MB-435 = experiment: Antiproliferative activity against human MDA-MB-435 cells after 72 hrs by MTT assay; format: functional, cell-based; settings: MDA-MB-435, 72 h; in short: as §1
UACC-62 = experiment: Antiproliferative activity against human UACC62 cells after 72 hrs by MTT assay; format: functional, cell-based; settings: UACC-62, 72 h; in short: as §1
CCRF-CEM = experiment: Antiproliferative activity against human CEM cells after 72 hrs by MTT assay; format: functional, cell-based; in short: as §1
K562 = experiment: Antiproliferative activity against human K562 cells after 72 hrs by MTT assay; format: functional, cell-based; settings: K562, 72 h; in short: as §1
MX1 = experiment: Antiproliferative activity against human MX1 cells after 72 hrs by MTT assay; format: functional, cell-based; settings: MX1, 72 h; in short: as §1
Hs-578T = experiment: Antiproliferative activity against human Hs578T cells after 72 hrs by MTT assay; format: functional, cell-based; in short: as §1
MDA-MB-231 = experiment: Antiproliferative activity against human MDA-MB-231 cells after 72 hrs by MTT assay; format: functional, cell-based; settings: MDA-MB-231, 72 h; in short: as §1

SMILES | IC50 (OVCAR-8) [µM] | IC50 (DU-145) [µM] | IC50 (PC-3 [2]) [µM] | IC50 (COLO 205) [µM] | IC50 (HCT-15) [µM] | IC50 (SW-620) [µM] | IC50 (HCT-8) [µM] | IC50 (HL-60) [µM] | Activity (Nucleic Acid [3]) | Activity (Nucleic Acid [4]) | IC50 (MDA-MB-435) [µM] | IC50 (CCRF-CEM) [µM] | IC50 (K562) [µM] | IC50 (PBMC) [µM] | IC50 (V79 [1]) [µM] | IC50 (SF-295) [µM] | Activity [5] | Ratio IC50 (V79 [7]) | IC50 (UACC-62) [µM] | other results
CCOC(=O)/C(C#N)=C/c1c2ccccc2nc2ccccc12 | 23.3 |  |  |  |  |  |  | 4.07 | Active | Active |  |  |  |  |  | 54.7 | Non-toxic |  |  | 
Cc1c(C)c2c(c(C)c1O)CCC(C)(COc1ccc(CC3SC(=O)NC3=O)cc1)O2 (stereo unspecified) [TROGLITAZONE] |  |  |  |  |  |  |  |  |  |  |  |  |  |  |  |  |  |  |  | IC50 (LNCaP): 22 µM; IC50 (PC-3 [6]): 30 µM
O=C1SC(=Cc2c3ccccc3nc3ccccc23)C(=O)N1Cc1ccc(Br)cc1 (mixture of isomers) | 37.2 |  | 8.6 | > 52.6 | 19.8 | 35.5 | 11.2 | > 52.6 | Active | Active | 25.9 | > 52.6 | > 52.6 | > 52.6 | 22.6 | 7.2 | Non-toxic | 3.1 | 50.7 | 
Cc1c(C)c2c(c(C)c1O)CCC(C)(COc1ccc(/C=C3/SC(=O)NC3=O)cc1)O2 (stereo unspecified) |  |  |  |  |  |  |  |  |  |  |  |  |  |  |  |  |  |  |  | IC50 (LNCaP): 14 µM; IC50 (PC-3 [6]): 20 µM

Continued, in another order:

IC50 (OVCAR-8) [µM] | IC50 (DU-145) [µM] | IC50 (PC-3 [2]) [µM] | IC50 (COLO 205) [µM] | IC50 (HCT-15) [µM] | IC50 (SW-620) [µM] | IC50 (HCT-8) [µM] | IC50 (HL-60) [µM] | Activity (Nucleic Acid [3]) | Activity (Nucleic Acid [4]) | IC50 (MDA-MB-435) [µM] | IC50 (CCRF-CEM) [µM] | IC50 (K562) [µM] | SMILES | IC50 (PBMC) [µM] | IC50 (V79 [1]) [µM] | IC50 (SF-295) [µM] | Activity [5] | Ratio IC50 (V79 [7]) | IC50 (UACC-62) [µM] | other results
1.4 | 0.3 | 3.3 | 1.1 | 0.3 | 0.3 | 0.3 | 0.08 |  |  |  |  |  | COc1cc(NS(C)(=O)=O)ccc1Nc1c2ccccc2nc2ccccc12 [AMSACRINE] | 21.7 | 5.8 | 0.5 |  |  |  | 
19.7 | > 60.9 | 17.7 | 46.4 | 29.2 | 26.8 | 7.4 | > 60.9 | Active | Active | 15.6 | > 60.9 | > 60.9 | Cc1ccc(CN2C(=O)S/C(=C\c3c4ccccc4nc4ccccc34)C2=O)cc1 | > 60.9 | 28.5 | 7.8 | Non-toxic | 3.7 | 21.1 | IC50 (MX1): > 60.9 µM; IC50 (Hs-578T): > 60.9 µM; IC50 (MDA-MB-231): > 60.9 µM
5.7 | 9.5 | 13 | 6.3 | 21.5 | 20.1 | 8.3 | > 58 | Active | Active | 22.2 | > 58 | > 58 | O=C1S/C(=C\c2c3ccccc3nc3ccccc23)C(=O)N1Cc1ccc(Cl)cc1 | > 58 | 17.9 | 5.8 | Non-toxic | 3.1 | 29 | IC50 (MX1): > 58 µM; IC50 (Hs-578T): > 58 µM; IC50 (MDA-MB-231): > 58 µM
9.3 |  | 27.1 | 23 | 58 | 31.3 | 5.6 | > 60.3 | Active | Active | 14.1 | > 60.3 | > 60.3 | O=C1SC(=Cc2c3ccccc3nc3ccccc23)C(=O)N1Cc1ccc(F)cc1 (mixture of isomers) | > 60.3 | 32.7 | 5.6 | Non-toxic | 5.9 | 9.5 | 
